Results on 3 molecules are retold here after ChEMBL document CHEMBL2150981, “Discovery and optimization of benzotriazine di-N-oxides targeting replicating and nonreplicating Mycobacterium tuberculosis” (J Med Chem, 2012).

For orientation: MIC90 means the lowest concentration that inhibits either 90% of growth or 90% of the strains tested, depending on the study. As usually defined, the thermodynamic solubility is the concentration in solution at equilibrium with solid. As a reminder, the CC50 is the concentration that lowers cell viability or growth by half.

The nature of series [1]: Selectivity index, ratio of CC50 for Vero cells to MIC90 for Mycobacterium tuberculosis H37Rv isolate SRI. In kind it is functional.
Another series deals with Plasma. In words: Plasma concentration in Balb/c mouse at 100 mg/kg, po at 24 hrs. The series is classed as ADME, organism-based. On the set-up: dose 100 mg/kg, route oral. Conditions: in vivo, BLD = below limit of detection. In a few lines:
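Single oral gavage dose of 100 mg/kg to female mice, three mice per time point. Blood was drawn at 5, 15, 30, 60 min and 2, 4, 6, 8 and 24 h and processed to plasma for analysis. Noncompartmental PK analysis.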

Series [2] has as its system Mycobacterium tuberculosis. The experiment in a line: Antitubercular activity against Mycobacterium tuberculosis H37Rv incubated for 10 days in anaerobic condition followed by 48 hrs incubation in aerobic condition by LORA assay. In kind it is functional.
Series [3] deals with Mycobacterium tuberculosis. In words: Antitubercular activity against Mycobacterium tuberculosis H37Rv isolate ITR after 7 days by luminescence spectrometry. In kind it is functional. Particulars: 168 h.
In series [4] the test system is Mycobacterium tuberculosis. The experiment in a line: Antitubercular activity against p-amino-salicyclic acid-resistant Mycobacterium tuberculosis ATCC 35821 after 5 days by resazurin-based microplate assay. In kind it is functional. Particulars: ATCC 35821, 120 h. The method in brief:
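Mid-log cultures grown in 7H9 with glycerol, Tween-80 and ADC. Compounds in DMSO were tested two-fold from […] against ~10^5 CFU/mL, 37°C for 5 d. Resazurin was then added for a further 2 d, and fluorescence read at ex 530/em 590 with visual confirmation. MIC was the lowest concentration inhibiting 90% of growth. Final DMSO 0.625%; two-fold variation taken as assay error.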
(The colour change of resazurin is a common sign of viable cells or microbes.)

Series [5] can be described thus: Solubility of the compound in 0.9% saline solution after 48 hrs by shake flask method at pH 7.4. In kind it is physicochemical. The method in brief: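 Shake-flask method in triplicate: ~20 mg of ground compound in 5 mL 0.9% saline pH 7.4, stirred at 25°C for 48 h. The sample was filtered through 0.45 µm PVDF and the filtrate quantified by HPLC at each compound's absorption maximum against a per-compound standard curve (R² > 0.99).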

The test system of series [6] is Mycobacterium tuberculosis. In words: Antitubercular activity against Mycobacterium tuberculosis H37Rv isolate SRI after 5 days by resazurin-based microplate assay. The series is classed as functional. Conditions: 120 h.
The subject of series [7] is L5178Y. The experiment in a line: Mutagenicity against mouse L5178Y cells at 25 ug/mL after 4 hrs by MOLY assay in absence of S9 fraction. In kind it is toxicity, cell-based. The method in brief:
(§1)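 Mouse lymphoma tk+/- → tk-/- forward mutation assay, 4 h or 24 h exposure, with or without Aroclor 1254-induced rat-liver S9. Endpoints were suspension and relative total growth, relative cloning efficiency, mutation frequency, and small TFT-resistant colonies (<0.6 mm). A call was positive for significant mutation-frequency induction; induction only slightly above 40 × 10^-6 net over mean solvent control was considered biologically negative.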

The test system of series [8] is L5178Y. In words: Mutagenicity against mouse L5178Y cells at 10 ug/mL after 4 hrs by MOLY assay in presence of S9 fraction. In kind it is toxicity, cell-based. Particulars: s9, 4 h. In a few lines: as §1
Series [9] has as its system Salmonella typhimurium. The experiment in a line: Mutagenicity in Salmonella typhimurium TA98 assessed as increase in number of revertant colonies by Ames test in absence of S9 fraction. Particulars: salmonella enterica subsp. enterica serovar typhimurium. In kind it is toxicity, organism-based. In a few lines: (§2)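 Plate-incorporation Ames test in Salmonella typhimurium TA98 and TA100, with and without an Aroclor 1254-induced rat-liver metabolic activation system containing 10% S9. Revertant colonies counted per plate, with means and standard deviations and background lawn condition recorded.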

For series [10], the system named is L5178Y. The experiment in a line: Mutagenicity against mouse L5178Y cells at 100 ug/mL after 4 hrs by MOLY assay in presence of S9 fraction. In kind it is toxicity, cell-based. Conditions: s9, 4 h. The method in brief: as §1
The subject of series [11] is Salmonella typhimurium. In words: Mutagenicity in Salmonella typhimurium TA100 assessed as increase in number of revertant colonies by Ames test in presence of S9 fraction. Particulars: salmonella enterica subsp. enterica serovar typhimurium. The series is classed as toxicity, organism-based. The method in brief: as §2
A general note: The Ames test uses bacterial strains that need an amino acid and regain growth without it when mutated back.

Series [12] relates to L5178Y. The experiment in a line: Mutagenicity against mouse L5178Y cells at 50 ug/mL after 4 hrs by MOLY assay in presence of S9 fraction. In kind it is toxicity, cell-based. Particulars: s9, 4 h. In a few lines:
as §1

In the next series the test system is Vero. The experiment in a line: Cytotoxicity against african green monkey Vero cells after 72 hrs by CellTiterGlo assay. Particulars: chlorocebus sabaeus, vero, 72 h.
Series [13] relates to L5178Y. In words: Mutagenicity against mouse L5178Y cells at 10 ug/mL after 24 hrs by MOLY assay in absence of S9 fraction. In kind it is toxicity, cell-based. The method in brief: as §1
Series [14] concerns L5178Y. The experiment in a line: Mutagenicity against mouse L5178Y cells at 100 ug/mL after 4 hrs by MOLY assay in absence of S9 fraction. In kind it is toxicity, cell-based. The method in brief: as §1
The subject of series [15] is L5178Y. The experiment in a line: Mutagenicity against mouse L5178Y cells at 25 ug/mL after 24 hrs by MOLY assay in absence of S9 fraction. In kind it is toxicity, cell-based. In a few lines:
as §1

In series [16] the test system is L5178Y. In words: Mutagenicity against mouse L5178Y cells at 10 ug/mL after 4 hrs by MOLY assay in absence of S9 fraction. In kind it is toxicity, cell-based. The method in brief: as §1
The test system of series [17] is Salmonella typhimurium. In words: Mutagenicity in Salmonella typhimurium TA98 assessed as increase in number of revertant colonies by Ames test in presence of S9 fraction. The series is classed as toxicity, organism-based. Particulars: salmonella enterica subsp. enterica serovar typhimurium. In a few lines: as §2
The test system of series [18] is L5178Y. In words: Mutagenicity against mouse L5178Y cells at 25 ug/mL after 4 hrs by MOLY assay in presence of S9 fraction. In kind it is toxicity, cell-based. Particulars: s9, 4 h. In a few lines: as §1
Series [19] concerns L5178Y. In words: Mutagenicity against mouse L5178Y cells at 50 ug/mL after 4 hrs by MOLY assay in absence of S9 fraction. The series is classed as toxicity, cell-based. The method in brief:
as §1

Series [20] relates to Salmonella typhimurium. The experiment in a line: Mutagenicity in Salmonella typhimurium TA100 assessed as increase in number of revertant colonies by Ames test in absence of S9 fraction. In kind it is toxicity, organism-based. Particulars: salmonella enterica subsp. enterica serovar typhimurium. In a few lines:
as §2

In brackets after ≈: the same amount, converted by molar mass.

As for `CCNc1n[n+]([O-])c2ccccc2[n+]1[O-]`, the “Selectivity Index” value in [1] is given as 17. Besides, in the series with Plasma, the Cp result is “BLD”. Further, the MIC90 in [2] worked out at 0.37 µg/mL (≈ 1.79 µM); in series [3], 0.57 µg/mL (≈ 2.76 µM); in series [4], 1.2 µg/mL (≈ 5.82 µM); in [6], 1.2 µg/mL (≈ 5.82 µM). Moreover, in series [5], the thermodynamic solubility at 48 h was determined as 1350 µg/mL (≈ 6550 µM).

For the molecule `[O-][n+]1nc(N2CCCC2)[n+]([O-])c2cc3c(cc21)CCC3`, the Activity entry is given as “Non-toxic” with L5178Y [7]; “Non-toxic” in the series on L5178Y [8]; “Dose-dependent effect” with Salmonella typhimurium [9]; “Non-toxic” with L5178Y [10]; “Dose-dependent effect” with Salmonella typhimurium [11]; “Non-toxic” in the series on L5178Y [12]. Moreover, the Activity result in the series with L5178Y [13] is on record as “Non-toxic”; with L5178Y [14] it was “Non-toxic”; in the series with L5178Y [15] it was “Non-toxic”; in the series with L5178Y [16] it was “Non-toxic”; with Salmonella typhimurium [17] it was “Dose-dependent effect”; in the series on L5178Y [18] it was “Non-toxic”. The Activity entry is reported as “Non-toxic” in the series on L5178Y [19] and “Dose-dependent effect” with Salmonella typhimurium [20]. In [1], the “Selectivity Index” value is reported as 80. Moreover, the Cp entry in the series with Plasma was “BLD”. For the same molecule, the MIC90 amounted to 0.99 µg/mL (≈ 3.64 µM) in [2], 0.46 µg/mL (≈ 1.69 µM) in series [3], 0.31 µg/mL (≈ 1.14 µM) in [4] and 0.31 µg/mL (≈ 1.14 µM) in series [6]. The CC50 in the series on Vero came to 25 µg/mL (≈ 91.8 µM). The thermodynamic solubility at 48 h in series [5] is 280 µg/mL (≈ 1030 µM).

For `CCNc1n[n+]([O-])c2cc3c(cc2[n+]1[O-])CCC3`, the Activity entry in the series with L5178Y [7] was “Toxic”; in the series with L5178Y [8], “Toxic”; with Salmonella typhimurium [9], “Dose-dependent effect”; in the series on L5178Y [10], “Toxic”; in the series with Salmonella typhimurium [11], “Dose-dependent effect”; in the series on L5178Y [12] it was “Toxic”. The Activity entry with L5178Y [14] is reported as “Toxic”; in the series with L5178Y [16], “Toxic”; with Salmonella typhimurium [17], “Dose-dependent effect”; with L5178Y [18] it was “Toxic”; with L5178Y [19], “Toxic”; in the series on Salmonella typhimurium [20], “Dose-dependent effect”. For the same molecule, the “Selectivity Index” value in series [1] worked out at 29. For the same molecule, the MIC90 was 0.83 µg/mL (≈ 3.37 µM) in series [2], 0.95 µg/mL (≈ 3.86 µM) in series [3], 1.2 µg/mL (≈ 4.87 µM) in [4] and 1.2 µg/mL (≈ 4.87 µM) in series [6]. This molecule returned a CC50 in the series on Vero of 36 µg/mL (≈ 146 µM).
